These results are taken from ChEMBL document CHEMBL3414496, “Synthesis and biological evaluation of novel 2-heteroarylimino-1,3-thiazolidin-4-ones as potential anti-tumor agents” (Eur J Med Chem, 2015).

As usually defined, the IC50 is the point on the concentration scale where inhibition reaches its midpoint. Read a low IC50 as higher potency.

In one test the test system is MDA-MB-231. In words: Cytotoxicity against human MDA-MB-231 cells after 72 hrs by MTT assay. The conditions noted are these: MDA-MB-231, 72 h. It is filed as functional, cell-based. In outline: (§1)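 Cells seeded at 10^4/well, exposed 24 h later to graded concentrations (0.01–100 µM) for 72 h at 37°C; MTT 0.5 mg/ml for 2 h, formazan dissolved in DMSO, absorbance at 570 nm. […] Colon lines in DMEM, breast lines in RPMI, both with 10% FCS.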
A general note: Tetrazolium assays rely on reduction of a dye to a coloured formazan, in cell work by metabolically active cells.

A further test has as its system SW-620. In words: Cytotoxicity against human SW620 cells after 72 hrs by MTT assay. Format: functional, cell-based. The conditions noted are these: SW-620, 72 h. In outline: as §1
For another test, the system named is MCF7. The test can be described thus: Cytotoxicity against human MCF7 cells after 72 hrs by MTT assay. It is filed as functional, cell-based. The conditions noted are these: MCF7, 72 h. In outline:
as §1

Test [1] in a line: Cytotoxicity against human HCT116 cells after 72 hrs by MTT assay. It is filed as functional, cell-based. The conditions noted are these: HCT-116, 72 h. In outline: as §1
Test [2] relates to HT-29. In words: Cytotoxicity against human HT-29 cells after 72 hrs by MTT assay. It is filed as functional, cell-based. The conditions noted are these: HT-29, 72 h. In outline: as §1
In test [3] the test system is HT-29. The test can be described thus: Induction of cell cycle arrest in human HT-29 cells assessed as accumulation at subG1 phase at 0.5 to 10 uM by propidium iodide staining based flow cytometry. It is filed as functional. A general note: Flow cytometry measures light scatter and fluorescence of single cells or particles in a stream.
Test [4] concerns HT-29. The test can be described thus: Induction of cell cycle arrest in human HT-29 cells assessed as increase in accumulation at S phase at 0.5 to 10 uM by propidium iodide staining based flow cytometry. It is filed as functional.
In test [5] the test system is HT-29. In words: Growth inhibition of human HT-29 cells at cytotoxic IC50 level after 3 days by trypan blue dye exclusion assay. Format: functional. In outline:
(§2)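 HT29 cells treated 48 h after seeding, dosed daily with daily medium change over three days; drug diluted in DMSO, controls 0.1% (v/v) DMSO. Cells trypsinized, mixed 1:1 with 0.04% trypan blue, live cells counted by hematimeter. Reported as mitotic index (treated/DMSO count); triplicates from two independent experiments.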

Test [6] concerns HT-29. The test can be described thus: Induction of cell cycle arrest in human HT-29 cells assessed as increase in accumulation at G0/G1 phase at 0.5 to 10 uM by propidium iodide staining based flow cytometry. It is filed as functional.
For test [7], the system named is HT-29. In words: Growth inhibition of human HT-29 cells at 0.5 to 10 uM after 3 days by trypan blue dye exclusion assay. It is filed as functional. In outline: as §2
Test [8] deals with HT-29. The test can be described thus: Growth inhibition of human HT-29 cells at 10 uM after 3 days by trypan blue dye exclusion assay. Format: functional. The conditions noted are these: HT-29, 72 h, read-out: GI. In outline: as §2

Activity calls are given as the source filed them. No cut-off for these calls is given here. Bounds are passed on as bounds.

In the case of `O=C1CS/C(=N\c2csc(-c3ccccc3)c2)N1`, the half-inhibitory concentration (IC50) (in the test on MDA-MB-231; in the test with SW-620; in the test with MCF7; in test [1]; in the test on HT-29 [2]) was > 50 µM each time.
As for `O=C1CS/C(=N\c2csc(-c3cccc4ccccc34)c2)N1`, the IC50 (in the test with MDA-MB-231; in the test on SW-620; in the test on MCF7; in test [1]; in the test on HT-29 [2]) was > 50 µM in each case.
Consider `CC(C)(C)c1cc(/N=C2/NC(=O)CS2)cs1`, for which the IC50 (in the test with MDA-MB-231; in the test with SW-620; in the test with MCF7; in [1]; in the test on HT-29 [2]) was > 50 µM throughout.
In the case of `O=C1N/C(=N/c2csc(-c3ccc(Cl)cc3)c2)S/C1=C\c1ccccn1`, the half-maximal inhibitory concentration (IC50) was 10.9 µM in the test with MDA-MB-231; > 50 µM with SW-620; 30.2 µM in the test on MCF7; 21.6 µM in [1]; 11.5 µM in the test with HT-29 [2]. For the same molecule, in the test on HT-29 [3], the outcome was inactive. In addition, the outcome in the test on HT-29 [4] was Active. Further, the “growth inhibition (GI)” value in the test with HT-29 [5] worked out at 40%.
With `CCCCCC/C=C1\S/C(=N\c2csc(-c3ccc(Cl)cc3)c2)NC1=O`, the half-maximal inhibitory concentration (IC50) was > 50 µM with MCF7 and 33.5 µM in the test on HT-29 [2].
Regarding `COc1ccc(-c2cc(/N=C3\SCC(=O)N3c3cccc(OC)c3)cs2)cc1`, the half-maximal inhibitory concentration (IC50) in the test with MDA-MB-231 turned out to be 2.7 µM; in the test with SW-620, 3.5 µM; with MCF7 it was 1.9 µM; in [1], 2.7 µM; in the test on HT-29 [2], 11.7 µM. Also, the result in the test with HT-29 [6] was Active. In addition, the result in the test on HT-29 [3] was inactive. Further, the “growth inhibition (GI)” value with HT-29 [5] came to 50%.
With `O=C1CS/C(=N\c2csc(-c3ccc(Cl)cc3)c2)N1c1cccc2ccccc12`, the half-inhibitory concentration (IC50) in the test with SW-620 was 19.5 µM; with MCF7 it was > 50 µM; in the test on HT-29 [2] it was > 50 µM.
In the case of `COc1cccc(N2C(=O)CS/C2=N\c2csc(-c3ccc(C)cc3)c2)c1`, the concentration for half-maximal inhibition (IC50) in the test on MDA-MB-231 is > 50 µM; in the test on SW-620, > 50 µM; with MCF7 it was > 50 µM; in test [1] it was 41 µM; in the test with HT-29 [2], > 50 µM.
For the molecule `O=C1CS/C(=N\c2csc(-c3ccc(Cl)cc3)c2)N1`, the concentration for half-maximal inhibition (IC50) was > 50 µM with MDA-MB-231; > 50 µM in the test with SW-620; > 50 µM in the test on MCF7; > 50 µM in test [1]; 17.1 µM in the test on HT-29 [2].
Regarding `O=C1CS/C(=N\c2c[se]c(-c3ccc(Cl)cc3)c2)N1`, the concentration for half-maximal inhibition (IC50) in the test with SW-620, in the test on MCF7 and in the test on HT-29 [2] was > 50 µM each time.
As for `O=C1CS/C(=N\c2csc(-c3ccc(Cl)cc3)c2)N1c1ccc(Cl)cc1`, the IC50 in the test on SW-620 is > 50 µM; with MCF7 it was > 50 µM; with HT-29 [2], 36.6 µM.
In the case of `COc1cccc(N2C(=O)CS/C2=N\c2csc(-c3cccc4ccccc34)c2)c1`, the IC50 with MCF7 and in the test on HT-29 [2] was > 50 µM in each case.
As for `O=C1N/C(=N/c2csc(-c3ccc(Cl)cc3)c2)S/C1=C\c1ccc(Br)cc1`, the IC50 with MDA-MB-231 came to 3.5 µM; in the test with SW-620, 0.7 µM; in the test with MCF7 it was 2.5 µM; in test [1] it was 3.3 µM; in the test on HT-29 [2] it was 2 µM. Further, in the test on HT-29 [3], the outcome was inactive. The result with HT-29 [4] was Active. Besides, in the test on HT-29 [5], the “growth inhibition (GI)” value amounted to 25%.
Turning to `O=C1CS/C(=N\c2nc(-c3ccc(Cl)cc3)cs2)N1`, the IC50 is > 50 µM in the test with MDA-MB-231; > 50 µM in the test on SW-620; > 50 µM with MCF7; 23.8 µM in test [1]; 8.9 µM with HT-29 [2].
As to `COc1cccc(N2C(=O)CS/C2=N\c2csc(-c3ccc(Cl)cc3)c2)c1`, the 50% inhibitory concentration (IC50) in the test on MDA-MB-231 was > 50 µM; in the test on SW-620, 33 µM; in the test with MCF7 it was > 50 µM; in test [1], > 50 µM; in the test with HT-29 [2], 24.6 µM.
For the molecule `O=C1N/C(=N/c2csc(-c3ccc(Cl)cc3)c2)S/C1=C\c1ccc2ccccc2c1`, the IC50 with MDA-MB-231 is 1.8 µM; in the test on SW-620, > 50 µM; in the test on MCF7, 1.2 µM; in test [1], 3 µM; in the test on HT-29 [2] it was 3.7 µM. Moreover, the “growth inhibition (GI)” value in the test with HT-29 [5] was 50%.
As for `CN(C)c1ccc(N2C(=O)CS/C2=N\c2csc(-c3ccc(Cl)cc3)c2)cc1`, the values for the IC50 in the test on MCF7 and in the test on HT-29 [2] were > 50 µM and 29.2 µM, respectively.
For `O=C1N/C(=N/c2csc(-c3ccc(Cl)cc3)c2)S/C1=C\c1ccc(F)cc1`, the IC50 in the test on SW-620 was 8.7 µM; in the test with MCF7 it was > 50 µM; in [1], 7.4 µM; in the test with HT-29 [2], 4.1 µM. In addition, the “growth inhibition (GI)” value in the test with HT-29 [5] worked out at 25%.
As for `COc1ccc(-c2cc(/N=C3/NC(=O)CS3)cs2)cc1`, the IC50 (in the test on MDA-MB-231; with SW-620; in the test with MCF7; in test [1]; in the test on HT-29 [2]) was > 50 µM in each case.
As to `COc1ccc(N2C(=O)CS/C2=N\c2csc(-c3ccc(Cl)cc3)c2)cc1OC`, the IC50 in the test with MDA-MB-231 was 46.9 µM; with SW-620, > 50 µM; with MCF7 it was 18.7 µM; in test [1] it was 49.8 µM; in the test on HT-29 [2], 14.1 µM.
Consider `O=C1N/C(=N/c2nc(-c3ccc(Cl)cc3)cs2)S/C1=C\c1ccc2ccccc2c1`, for which the half-maximal inhibitory concentration (IC50) is 0.9 µM in the test with MDA-MB-231; 20.3 µM with SW-620; 0.3 µM with MCF7; 1.2 µM in test [1]; 1.8 µM in the test with HT-29 [2]. The “growth inhibition (GI)” value is listed as <5% with HT-29 [7] and <25% with HT-29 [5].
On to `O=C1CS/C(=N\c2csc(-c3ccc(Cl)cc3)c2)N1c1ccccc1`, for which the half-maximal inhibitory concentration (IC50) was > 50 µM in the test with MCF7 and 41.4 µM in the test with HT-29 [2].
In the test with HT-29 [2], `COc1cccc(N2C(=O)CS/C2=N\c2csc(-c3ccccc3)c2)c1` had an IC50 of 38.3 µM.
Turning to `Cc1ccc(N2C(=O)CS/C2=N\c2csc(-c3ccc(Cl)cc3)c2)cc1`, the values for the IC50 in the test with SW-620, in the test on MCF7 and in the test with HT-29 [2] were > 50 µM, > 50 µM and 28.9 µM, respectively.
With `O=C1N/C(=N/c2csc(-c3ccc(Cl)cc3)c2)S/C1=C\c1ccc(O)cc1`, the IC50 in the test on MCF7 and in the test on HT-29 [2] was > 50 µM throughout.
`O=C1N/C(=N/c2csc(-c3ccc(Cl)cc3)c2)S/C1=C\c1ccc(Cl)cc1`: the 50% inhibitory concentration (IC50) came out at 6.4 µM in the test with MDA-MB-231; 4.6 µM with SW-620; 6.7 µM in the test on MCF7; 11.6 µM in test [1]; 2.8 µM with HT-29 [2]. Besides, the “growth inhibition (GI)” value with HT-29 [5] is recorded as 25%.
Turning to `Cc1ccc(/C=C2\S/C(=N\c3nc(-c4ccc(Cl)cc4)cs3)NC2=O)cc1`, the IC50 with MDA-MB-231 amounted to 0.8 µM; in the test with SW-620, 0.89 µM; with MCF7, 0.4 µM; in test [1] it was 0.5 µM; in the test with HT-29 [2], 0.5 µM. The inhibition of growth at 10 µM with HT-29 [8] was found to be 40%. The “growth inhibition (GI)” value with HT-29 [5] is recorded as <25%.
`Cc1ccc(-c2cc(/N=C3/NC(=O)CS3)cs2)cc1`: the 50% inhibitory concentration (IC50) (with MDA-MB-231; with SW-620; with MCF7; in [1]; in the test with HT-29 [2]) was > 50 µM each time.
Regarding `O=C1N/C(=N/c2csc(-c3ccc(Cl)cc3)c2)S/C1=C\c1ccccc1`, the IC50 is 18 µM in the test with MDA-MB-231; > 50 µM in the test with SW-620; > 50 µM with MCF7; 11.2 µM in test [1]; 10.5 µM with HT-29 [2]. Also, in the test with HT-29 [3], the outcome was inactive. For the same molecule, the result with HT-29 [4] was Active.
`O=C1N/C(=N/c2nc(-c3ccc(Cl)cc3)cs2)S/C1=C\c1ccc(F)cc1`: the IC50 in the test on MDA-MB-231 is > 50 µM; in the test with SW-620, > 50 µM; in the test with MCF7, > 50 µM; in test [1], 7.5 µM; in the test with HT-29 [2], 2.9 µM.
